According to ChEMBL document CHEMBL3997841, “Continued optimization of the M5 NAM ML375: Discovery of VU6008667, an M5 NAM with high CNS penetration and a desired short half-life in rat for addiction studies” (Bioorg Med Chem Lett, 2017):
≈ marks a conversion by molar mass, not a printed value.

Tests used:
[1] = Fraction unbound in human plasma at 5 uM after 4 hrs by LC-MS/MS based equilibrium dialysis method; assay type: ADME, cell-free
[2] = Fraction unbound in rat plasma at 5 uM after 4 hrs by LC-MS/MS based equilibrium dialysis method; assay type: ADME, cell-free
[3] = target: T1, Muscarinic acetylcholine receptor M5 (Homo sapiens) (UniProt P08912); assay: Negative allosteric modulation of human M5 receptor expressed in CHO cells assessed as inhibition of acetyl choline-induced calcium mobilization at 10 uM preincubated for 150 secs followed by acetyl choline addition by Fluo-4-AM dye based fluorescence assay relative to acetyl choline; values are per cent of control
T1 sequence (whole entry): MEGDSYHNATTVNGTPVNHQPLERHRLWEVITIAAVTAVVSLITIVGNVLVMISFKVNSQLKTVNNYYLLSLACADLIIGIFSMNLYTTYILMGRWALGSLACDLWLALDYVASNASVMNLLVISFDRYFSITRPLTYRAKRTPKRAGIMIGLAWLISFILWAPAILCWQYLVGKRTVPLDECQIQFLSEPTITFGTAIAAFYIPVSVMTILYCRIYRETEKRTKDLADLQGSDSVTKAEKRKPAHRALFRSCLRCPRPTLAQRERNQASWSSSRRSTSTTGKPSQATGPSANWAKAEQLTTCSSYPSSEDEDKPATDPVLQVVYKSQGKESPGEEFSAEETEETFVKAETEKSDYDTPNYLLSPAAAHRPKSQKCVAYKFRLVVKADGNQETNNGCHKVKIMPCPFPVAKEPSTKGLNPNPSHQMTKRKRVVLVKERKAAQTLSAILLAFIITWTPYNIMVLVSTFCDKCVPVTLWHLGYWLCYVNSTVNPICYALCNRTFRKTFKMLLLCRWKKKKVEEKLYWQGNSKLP

[4] = Elimination half life in rat by LC-MS/MS analysis; assay type: ADME; conditions: in vivo, read-out: beta t1/2
[5] = Clearance in rat plasma by LC/MS/MS analysis; assay type: ADME
[6] = target: T2, Muscarinic acetylcholine receptor M5 (Homo sapiens, UniProt P08912); assay: Negative allosteric modulation of human M5 receptor expressed in CHO cells assessed as inhibition of acetyl choline-induced calcium mobilization preincubated for 150 secs followed by acetyl choline addition by Fluo-4-AM dye based fluorescence assay; assay type: functional, cell-based
T2 sequence (P08912 whole entry): T1 sequence (whole entry)
In short: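 Intracellular calcium mobilization in CHO cells stably transfected with human M5 receptor, run in the presence of an ACh EC80 concentration; values are means of at least three independent determinations, each performed in triplicate.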

[7] = Selectivity ratio of IC50 for rat M5 receptor expressed in CHO cells to IC50 for human M5 receptor expressed in CHO cells; assay type: cell-based
[8] = Aqueous solubility of the compound; assay type: physicochemical; conditions: buffer

SMILES	fraction unbound at 4 h, 5 µM [1]	fraction unbound at 4 h, 5 µM [2]	residual activity [3] [%]	half-life [4] [min]	clearance [5] [mL/min/kg]	IC50 ([6]; read-out: IC50) [µM]	Ratio IC50 [7]	solubility [8] [µg/mL]	IC50 ([6]; read-out: pIC50 (converted)) [µM]
N#CC1CCCN(c2ccc([C@@]34c5ccccc5C(=O)N3CCN4C(=O)c3ccc(F)c(F)c3)cc2)C1 (some centres undefined)	< 0.01	< 0.01	26.3	< 30	> 70	–	–	–	–
O=C(c1ccc(F)c(F)c1)N1CCN2C(=O)c3ccccc3[C@@]12c1ccc(N2CCCCC2C(F)(F)F)cc1 (some centres undefined)	< 0.01	< 0.01	2.6	< 30	> 70	5.7	–	–	–
O=C(c1ccc(F)c(F)c1)N1CCN2C(=O)c3ccccc3[C@@]12c1ccc(N2CCC(F)(F)CC2)cc1	< 0.01	< 0.01	3.1	< 30	> 70	1.82	2	10000 (≈ 19.6 mM)	–
CCOC(=O)N1CCN(c2ccc([C@@]34c5ccccc5C(=O)N3CCN4C(=O)c3ccc(F)c(F)c3)cc2)CC1	< 0.01	< 0.01	7.5	< 30	> 70	–	–	–	–
O=C(c1ccc(F)c(F)c1)N1CCN2C(=O)c3ccccc3[C@@]12c1ccc(N2CC[C@@H](F)C2)cc1	< 0.01	< 0.01	3.3	< 30	> 70	3.09	–	–	3.02
O=C(c1ccc(F)c(F)c1)N1CCN2C(=O)c3ccccc3[C@@]12c1ccc(N2CCC(C(F)(F)F)CC2)cc1	< 0.01	< 0.01	3.2	< 30	> 70	3.42	–	–	–
O=C(c1ccc(F)c(F)c1)N1CCN2C(=O)c3ccccc3[C@@]12c1ccc(N2CCc3ccccc3C2)cc1	< 0.01	< 0.01	20.1	< 30	> 70	8.21	–	–	7.76
O=C(c1ccc(F)c(F)c1)N1CCN2C(=O)c3ccccc3[C@@]12c1ccc(N2CC3(C2)CC(F)(F)C3)cc1	< 0.01	< 0.01	26.2	< 30	> 70	> 10	–	–	–
CC1Cc2ccccc2N1c1ccc([C@@]23c4ccccc4C(=O)N2CCN3C(=O)c2ccc(F)c(F)c2)cc1 (some centres undefined)	< 0.01	< 0.01	27	< 30	> 70	4.55	–	–	4.47
O=C(c1ccc(F)c(F)c1)N1CCN2C(=O)c3ccccc3[C@@]12c1ccc(NC2CCC2)cc1	< 0.01	< 0.01	25.5	< 30	> 70	6.92	–	–	6.76
